Source: ChEMBL document CHEMBL3286255, “Rational design and synthesis of novel thiazolidin-4-ones as non-nucleoside HIV-1 reverse transcriptase inhibitors” (Bioorg Med Chem, 2014)

Experiments:
[1] = Selectivity index, ratio of CC50 for human TZM-bl cells to EC50 for X4 tropic Human immunodeficiency virus 1 3B subtype B; assay type: toxicity, cell-based; conditions: read-out: Ratio CC50/EC50
[2] = Cytotoxicity against human TZM-bl cells after 48 hrs by MTT assay; assay type: cell-based
Procedure, shortened: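 TZM-bl cells seeded 1×10^4/well and left overnight at 37 °C, 5% CO2. Medium then replaced with a two-fold dilution series of compound in quadruplicate. […] Mean of three independent assays.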

[3] = test system: Human immunodeficiency virus 1; assay: Antiviral activity against X4 tropic Human immunodeficiency virus 1 3B subtype B infected in human TZM-bl cells assessed as reduction in virus-induced cytopathic effect after 48 hrs by luminescence assay; assay type: functional, organism-based; conditions: Human immunodeficiency virus 1, 3B subtype B, TZM-bl, 48 h; read-out: EC50
Procedure, shortened: (§1)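 TZM-bl cells (HeLa-derived; CD4, CXCR4, CCR5; LTR-driven luciferase) seeded 1×10^4/well, left overnight at 37 °C, 5% CO2, then infected with 400 TCID50 virus for 2 h. Serial compound dilutions added in duplicate, only at levels giving >50% viability. […] Mean of two independent assays; nevirapine as positive control.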

[4] = test system: Human immunodeficiency virus 1; assay: Antiviral activity against R5 tropic Human immunodeficiency virus 1 VB59 subtype C infected in human TZM-bl cells assessed as reduction in virus-induced cytopathic effect after 48 hrs by luminescence assay; assay type: functional, organism-based; conditions: Human immunodeficiency virus 1, VB59 subtype C, TZM-bl, 48 h; read-out: EC50; procedure, shortened: as §1
[5] = Selectivity index, ratio of CC50 for human TZM-bl cells to EC50 for X4 tropic Human immunodeficiency virus 1 UG070 subtype D; assay type: toxicity, cell-based; conditions: read-out: Ratio CC50/EC50
[6] = test system: Human immunodeficiency virus; assay: Inhibition of HIV reverse transcriptase at 100 ug/ml after 1 hr by ELISA relative to control
Procedure, shortened: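 Kit ELISA for HIV RT. Template/primer, biotin- and DIG-labelled dNTPs and RT enzyme in lysis buffer incubated 1 h at 37 °C. Product captured on streptavidin, detected with anti-DIG-peroxidase and ABTS substrate, and read at 405 nm. Percent inhibition calculated against a no-inhibitor sample.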

[7] = Selectivity index, ratio of CC50 for human TZM-bl cells to EC50 for R5 tropic Human immunodeficiency virus 1 VB59 subtype C; assay type: toxicity, cell-based; conditions: read-out: Ratio CC50/EC50
[8] = Selectivity index, ratio of CC50 for human TZM-bl cells to EC50 for R5 tropic Human immunodeficiency virus 1 ADA5 subtype B; assay type: toxicity, cell-based; conditions: read-out: Ratio CC50/EC50
[9] = test system: Human immunodeficiency virus 1; assay: Antiviral activity against R5 tropic Human immunodeficiency virus 1 ADA5 subtype B infected in human TZM-bl cells assessed as reduction in virus-induced cytopathic effect after 48 hrs by luminescence assay; assay type: functional, organism-based; conditions: Human immunodeficiency virus 1, ADA5 subtype B, TZM-bl, 48 h; read-out: EC50; procedure, shortened: as §1
[10] = test system: Human immunodeficiency virus 1; assay: Antiviral activity against X4 tropic Human immunodeficiency virus 1 UG070 subtype D infected in human TZM-bl cells assessed as reduction in virus-induced cytopathic effect after 48 hrs by luminescence assay; assay type: functional, organism-based; conditions: Human immunodeficiency virus 1, UG070 subtype D, TZM-bl, 48 h; read-out: EC50; procedure, shortened: as §1

| SMILES | selectivity ratio [1] | CC50 at 48 h [2] [nM] | EC50 [3] [nM] | EC50 [4] [nM] | selectivity ratio [5] | inhibition [6] [%] | selectivity ratio [7] | selectivity ratio [8] | EC50 [9] [nM] | EC50 [10] [nM] |
| --- | --- | --- | --- | --- | --- | --- | --- | --- | --- | --- |
| COc1cc(OC)nc(N2C(=O)CSC2c2c(Cl)cccc2[N+](=O)[O-])n1 (stereo not given) | 806 | 80600 | 100 | 220 | 298 | 79.4 | 367 | 366 | 220 | 270 |
| COc1cc(OC)nc(N2C(=O)CSC2c2c(Cl)cccc2Cl)n1 (stereo not given) | 1220 | 85400 | 70 | 120 | 427 | 76.8 | 662 | 855 | 100 | 200 |
| COc1cc(OC)nc(N2C(=O)CSC2c2c(F)cccc2Cl)n1 (stereo not given) | 545 | 98200 | 180 | 320 | 409 | 95.4 | 307 | 614 | 160 | 240 |
| Cc1ccnc2c1NC(=O)c1cccnc1N2C1CC1 [NEVIRAPINE] | 2060 | 76100 | 30 | 30 | 2060 | 99.2 | 2060 | 2060 | 30 | 30 |
| N#Cc1ccc(C2SCC(=O)N2c2ccc(C#N)cn2)cc1 (stereo not given) | 2.38 | 128000 | 53600 | 80100 | 1.2 | 30.4 | 1.59 | 1.71 | 74200 | 106000 |
